Laboratory results as given in ChEMBL document CHEMBL1154121, “alpha-Substituted norstatines as the transition-state mimic in inhibitors of multiple digestive vacuole malaria aspartic proteases” (Bioorg Med Chem, 2009).
The source made the active and inactive calls. No cut-off for these calls is given here.

Assays:
[1] = biological target: T1, Cathepsin D (Homo sapiens, UniProt P07339); assay: Inhibition of human liver cathepsin D
In short: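 Human liver cathepsin D activated 20 min at 37 °C in 100 mM sodium acetate pH 4.5, 10% glycerol, 0.01% Tween 20. Inhibitor serially diluted in DMSO (1% final) added before 3 µM DABCYL-Glu-Arg-Nle-Phe-Leu-Ser-Phe-Pro-EDANS; fluorescence increase read over 10 min. IC50 from Langmuir isotherm assuming competitive inhibition, converted to Ki via IC50/(1+[S]/Km); top concentration limited to 10.0 µM by inhibitor fluorescence.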

[2] = biological target: Protease (Human immunodeficiency virus 1, UniProt Q9YQ12); assay: Inhibition of HIV1 protease
In short: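 Recombinant HIV-1 protease expressed in E. coli; Ki from fluorometric assay, two independent measurements; a reference inhibitor included to check variability, standard deviation ±50% of mean.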

[3] = biological target: T1, Cathepsin D; assay: Ratio of compound Ki to KNI-10006 Ki for human liver cathepsin D
[4] = Selectivity ratio of Ki for human liver cathepsin D to Ki for Plasmodium falciparum plasmepsin-2 expressed in Escherichia coli BL21 (DE3)
[5] = Inhibition of Plasmodium ovale plasmepsin-4 expressed in Escherichia coli BL21 (DE3) by spectrophotometric assay with chromogenic substrate
[6] = biological target: Aspartic protease PM4 (Plasmodium vivax, UniProt O60989); assay: Inhibition of Plasmodium vivax plasmepsin-4 expressed in Escherichia coli BL21 (DE3) by spectrophotometric assay with chromogenic substrate
[7] = Inhibition of Plasmodium malariae plasmepsin-4 expressed in Escherichia coli BL21 (DE3) by spectrophotometric assay with chromogenic substrate
[8] = biological target: Plasmepsin II (Plasmodium falciparum, UniProt P46925); assay: Inhibition of Plasmodium falciparum plasmepsin-2 expressed in Escherichia coli BL21 (DE3) by spectrophotometric assay with chromogenic substrate
[9] = Inhibition of Plasmodium falciparum plasmepsin-4 expressed in Escherichia coli BL21 (DE3) by spectrophotometric assay with chromogenic substrate
[10] = biological target: Beta-secretase 1 (Homo sapiens) (UniProt P56817); assay: Inhibition of human BACE1 at < 10 uM
[11] = tested on: Plasmodium falciparum; assay: Antiplasmodial activity against Plasmodium falciparum infected in erythrocyte culture; type: functional, organism-based
[12] = biological target: Plasmepsin I (Plasmodium falciparum, UniProt P39898); assay: Inhibition of Plasmodium falciparum plasmepsin-1
[13] = Inhibition of Plasmodium falciparum plasmepsin-4
In short: (§1)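 Self-activated in 0.1 M sodium acetate pH 4.5, 37 °C, 5 min. Chromogenic substrate hydrolysis followed spectrophotometrically; Michaelis-Menten curves at ≥5 substrate levels with no inhibitor and two inhibitor concentrations, fitted together for Ki.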

[14] = biological target: Plasmepsin III (Plasmodium falciparum, UniProt Q9Y006); assay: Inhibition of Plasmodium falciparum histo-aspartyl protease
[15] = Inhibition of Plasmodium malariae plasmepsin-4; in short: as §1
[16] = tested on: Human immunodeficiency virus 1; assay: Antiviral activity against HIV1 replication in infected cells; type: functional, organism-based
[17] = tested on: Human immunodeficiency virus 1; assay: Antiviral activity against HIV1 3B infected in human MT4 cells; type: functional, organism-based; settings: Human immunodeficiency virus 1, 3B

Sequence of Aspartic protease PM4 (O60989 whole entry): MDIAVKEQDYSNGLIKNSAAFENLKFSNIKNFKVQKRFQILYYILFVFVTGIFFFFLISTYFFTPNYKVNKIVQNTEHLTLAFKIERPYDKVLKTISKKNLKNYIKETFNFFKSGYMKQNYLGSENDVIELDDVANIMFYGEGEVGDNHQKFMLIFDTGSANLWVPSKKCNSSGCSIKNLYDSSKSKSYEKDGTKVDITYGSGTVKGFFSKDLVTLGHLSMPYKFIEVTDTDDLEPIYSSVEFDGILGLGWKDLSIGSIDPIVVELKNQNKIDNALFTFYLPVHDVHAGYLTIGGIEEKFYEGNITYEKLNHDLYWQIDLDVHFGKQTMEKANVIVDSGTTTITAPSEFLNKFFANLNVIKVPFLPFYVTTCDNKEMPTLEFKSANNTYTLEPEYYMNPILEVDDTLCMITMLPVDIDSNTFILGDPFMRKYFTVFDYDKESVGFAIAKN
Sequence of Protease (Q9YQ12 whole entry): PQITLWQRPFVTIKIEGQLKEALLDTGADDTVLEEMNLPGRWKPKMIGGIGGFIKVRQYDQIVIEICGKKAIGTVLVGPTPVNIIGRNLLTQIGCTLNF
Sequence of Beta-secretase 1 (Homo sapiens) (P56817 whole entry): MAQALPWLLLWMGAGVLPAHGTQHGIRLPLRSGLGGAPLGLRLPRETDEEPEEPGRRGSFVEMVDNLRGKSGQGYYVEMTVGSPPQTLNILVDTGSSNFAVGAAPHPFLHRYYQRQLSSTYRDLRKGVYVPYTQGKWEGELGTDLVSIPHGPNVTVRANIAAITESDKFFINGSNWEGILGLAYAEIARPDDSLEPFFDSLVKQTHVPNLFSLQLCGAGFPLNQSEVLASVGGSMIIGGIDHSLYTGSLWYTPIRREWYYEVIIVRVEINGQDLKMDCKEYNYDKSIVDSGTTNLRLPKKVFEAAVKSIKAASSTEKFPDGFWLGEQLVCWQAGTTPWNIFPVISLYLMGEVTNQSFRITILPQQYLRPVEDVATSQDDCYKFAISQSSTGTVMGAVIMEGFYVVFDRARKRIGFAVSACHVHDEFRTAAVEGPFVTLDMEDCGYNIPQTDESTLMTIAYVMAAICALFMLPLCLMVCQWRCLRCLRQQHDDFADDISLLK
T1 sequence (P07339 65-162 limits assumed): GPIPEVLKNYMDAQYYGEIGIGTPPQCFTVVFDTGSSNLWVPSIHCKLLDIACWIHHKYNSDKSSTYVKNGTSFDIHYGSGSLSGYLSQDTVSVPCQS
T1 sequence (P07339 169-412 limits assumed): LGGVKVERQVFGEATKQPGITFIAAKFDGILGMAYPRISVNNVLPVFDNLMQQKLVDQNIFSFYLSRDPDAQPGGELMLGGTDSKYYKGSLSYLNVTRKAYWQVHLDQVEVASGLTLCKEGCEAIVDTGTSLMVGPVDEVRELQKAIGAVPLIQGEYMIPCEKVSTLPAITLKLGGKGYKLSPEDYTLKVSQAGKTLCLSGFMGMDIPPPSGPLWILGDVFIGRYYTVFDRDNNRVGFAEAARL
Sequence of Plasmepsin II (P46925 whole entry): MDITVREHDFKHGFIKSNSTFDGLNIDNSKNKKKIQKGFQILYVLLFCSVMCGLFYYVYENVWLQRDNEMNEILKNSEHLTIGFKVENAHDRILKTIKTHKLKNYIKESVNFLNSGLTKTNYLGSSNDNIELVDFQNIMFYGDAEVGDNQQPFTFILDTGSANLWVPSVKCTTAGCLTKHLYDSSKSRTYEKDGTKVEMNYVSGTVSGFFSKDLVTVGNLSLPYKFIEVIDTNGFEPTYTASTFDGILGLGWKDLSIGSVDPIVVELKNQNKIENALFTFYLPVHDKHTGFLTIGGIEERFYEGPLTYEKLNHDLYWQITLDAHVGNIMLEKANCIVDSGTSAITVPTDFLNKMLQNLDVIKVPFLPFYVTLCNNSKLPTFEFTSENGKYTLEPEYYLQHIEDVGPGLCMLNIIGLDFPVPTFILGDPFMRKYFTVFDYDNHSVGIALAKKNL
Sequence of Plasmepsin III (Q9Y006 whole entry): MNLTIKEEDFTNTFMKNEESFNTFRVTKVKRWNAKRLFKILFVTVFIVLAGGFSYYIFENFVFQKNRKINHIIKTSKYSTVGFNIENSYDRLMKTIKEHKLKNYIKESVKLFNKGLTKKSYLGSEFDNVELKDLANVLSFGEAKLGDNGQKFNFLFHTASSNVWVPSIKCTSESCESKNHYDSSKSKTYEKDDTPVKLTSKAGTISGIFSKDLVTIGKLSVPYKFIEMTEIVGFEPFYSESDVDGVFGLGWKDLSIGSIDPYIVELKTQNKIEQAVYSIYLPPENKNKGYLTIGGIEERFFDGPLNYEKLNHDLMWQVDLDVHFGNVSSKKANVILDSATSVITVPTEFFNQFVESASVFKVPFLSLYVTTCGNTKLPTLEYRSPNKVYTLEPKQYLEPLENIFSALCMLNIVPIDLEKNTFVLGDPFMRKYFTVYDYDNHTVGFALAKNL
Sequence of Plasmepsin I (P39898 whole entry): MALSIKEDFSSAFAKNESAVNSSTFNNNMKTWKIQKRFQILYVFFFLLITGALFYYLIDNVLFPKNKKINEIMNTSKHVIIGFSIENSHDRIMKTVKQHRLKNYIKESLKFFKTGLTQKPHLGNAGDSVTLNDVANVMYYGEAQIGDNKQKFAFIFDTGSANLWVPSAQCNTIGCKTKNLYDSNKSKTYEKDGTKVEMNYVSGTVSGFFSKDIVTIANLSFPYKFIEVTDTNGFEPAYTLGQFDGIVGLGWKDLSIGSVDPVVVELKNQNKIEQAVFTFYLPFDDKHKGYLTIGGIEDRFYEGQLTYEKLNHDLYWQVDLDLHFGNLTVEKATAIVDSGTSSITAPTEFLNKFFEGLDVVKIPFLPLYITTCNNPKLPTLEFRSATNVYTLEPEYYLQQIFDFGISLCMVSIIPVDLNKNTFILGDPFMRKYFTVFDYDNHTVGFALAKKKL

Ki [1] | Ratio Ki [3] | Ki [6] | Ki [8] | Activity [10] | SMILES | Ki [5] | Ki [7] | Ki [9] | also measured
> 10 µM | – | – | – | – | Cc1cccc(C)c1OCC(=O)NCC(O)(CCc1ccccc1)C(=O)N[C@@H](Cc1ccccc1)C(=O)N[C@H]1c2ccccc2C[C@H]1O (stereo in doubt; (B)-20) [listing 1 of 2 here] | – | – | – | Ki [2]: 1000 nM
– | 5000 | – | – | – | Cc1cccc(C)c1OCC(=O)NCC(O)(CCc1ccccc1)C(=O)N1CCC[C@H]1C(=O)N[C@H]1c2ccccc2C[C@H]1O (stereo in doubt; (B)-19) [listing 1 of 2 here] | – | – | – | –
> 10 µM | 5000 | 390 nM | 0.44 µM | – | Cc1cccc(C)c1OCC(=O)NC[C@@](O)(CCc1ccccc1)C(=O)N1CSC(C)(C)[C@@H]1C(=O)N[C@H]1c2ccccc2C[C@H]1O | 1000 nM | 1100 nM | 6.3 µM | Ratio Ki [4]: > 20000
– | 5000 | – | – | inactive | Cc1cccc(C)c1OCC(=O)NCC(O)(CCc1ccccc1)C(=O)N[C@@H](Cc1ccccc1)C(=O)N[C@H]1c2ccccc2C[C@H]1O (stereo in doubt; (A)-20) [listing 1 of 2 here] | – | – | – | –
> 10 µM | 5000 | 160 nM | > 20 µM | inactive | Cc1cccc(C)c1OCC(=O)NC[C@@](O)(Cc1ccccc1)C(=O)N1CSC(C)(C)[C@H]1C(=O)N[C@H]1c2ccccc2C[C@H]1O | 110 nM | 260 nM | 0.7 µM | –
> 10 µM | – | 2200 nM | > 20 µM | – | Cc1cccc(C)c1OCC(=O)NCC(O)(CCc1ccccc1)C(=O)N1CCC[C@H]1C(=O)N[C@H]1c2ccccc2C[C@H]1O (stereo in doubt; (A)-19) [listing 1 of 2 here] | 7200 nM | 14500 nM | 30.2 µM | –
0.002 µM | – | – | – | – | Cc1cccc(C)c1OCC(=O)N[C@@H](Cc1ccccc1)[C@H](O)C(=O)N1CSC(C)(C)[C@H]1C(=O)N[C@H]1c2ccccc2C[C@H]1O | – | – | – | Ratio Ki [4]: 4; IC50 [11]: 6.8 µM; IC50 [12]: 280 nM; IC50 [13]: 15 nM; IC50 [14]: 690 nM
– | 5000 | – | – | inactive | Cc1cccc(C)c1OCC(=O)NCC(O)(CCc1ccccc1)C(=O)N[C@@H](Cc1ccccc1)C(=O)N[C@H]1c2ccccc2C[C@H]1O (stereo in doubt; (B)-20) [listing 2 of 2 here] | – | – | – | –
> 10 µM | – | – | – | – | Cc1cccc(C)c1OCC(=O)NCC(O)(CCc1ccccc1)C(=O)N[C@@H](Cc1ccccc1)C(=O)N[C@H]1c2ccccc2C[C@H]1O (stereo in doubt; (A)-20) [listing 2 of 2 here] | – | – | > 20 µM | –
– | 5000 | – | – | – | Cc1cccc(C)c1OCC(=O)NCC(O)(CCc1ccccc1)C(=O)N1CCC[C@H]1C(=O)N[C@H]1c2ccccc2C[C@H]1O (stereo in doubt; (A)-19) [listing 2 of 2 here] | – | – | – | –
– | – | – | – | – | Cc1ccccc1CNC(=O)[C@H]1N(C(=O)[C@@H](O)[C@H](Cc2ccccc2)NC(=O)c2cccc(O)c2C)CSC1(C)C | – | – | – | Ki [15]: 110 nM
– | – | – | – | – | COC(=O)N[C@H](C(=O)NN(Cc1ccccc1)C[C@@](O)(Cc1ccccc1)C(=O)N[C@H]1c2ccccc2C[C@H]1O)C(C)(C)C | – | – | – | Ki [2]: 6 nM; EC50 [16]: 1900 nM; Ki [13]: 12 µM
> 10 µM | 5000 | 190 nM | > 20 µM | inactive | Cc1cccc(C)c1OCC(=O)NC[C@](O)(Cc1ccccc1)C(=O)N1CSC(C)(C)[C@H]1C(=O)N[C@H]1c2ccccc2C[C@H]1O | 530 nM | 250 nM | 0.72 µM | –
> 10 µM | 5000 | 370 nM | 1.4 µM | – | Cc1cccc(C)c1OCC(=O)NC[C@@](O)(CCc1ccccc1)C(=O)N1CSC(C)(C)[C@H]1C(=O)N[C@H]1c2ccccc2C[C@H]1O | 4500 nM | 7900 nM | 3.1 µM | EC50 [17]: 6.4 µM
> 10 µM | 5000 | 120 nM | 1.7 µM | inactive | Cc1cccc(C)c1OCC(=O)NC[C@](O)(Cc1ccccc1)C(=O)N1CSC(C)(C)[C@@H]1C(=O)N[C@H]1c2ccccc2C[C@H]1O | 610 nM | 420 nM | 1.7 µM | Ki [2]: 670 nM
> 10 µM | 5000 | 160 nM | 0.83 µM | inactive | Cc1cccc(C)c1OCC(=O)NC[C@@](O)(Cc1ccccc1)C(=O)N1CSC(C)(C)[C@@H]1C(=O)N[C@H]1c2ccccc2C[C@H]1O | 1300 nM | 210 nM | 1.7 µM | –
– | – | – | – | – | COC(=O)N[C@H](C(=O)NN(Cc1ccccc1)C[C@](O)(Cc1ccccc1)C(=O)N[C@H]1c2ccccc2C[C@H]1O)C(C)(C)C | – | – | – | Ki [2]: 2200 nM; EC50 [16]: > 10000 nM; Ki [13]: 48 µM
> 10 µM | 5000 | 340 nM | 7.6 µM | – | Cc1cccc(C)c1OCC(=O)NC[C@](O)(CCc1ccccc1)C(=O)N1CSC(C)(C)[C@@H]1C(=O)N[C@H]1c2ccccc2C[C@H]1O | 880 nM | 1600 nM | 10.7 µM | –
– | – | 1300 nM | > 20 µM | – | Cc1cccc(C)c1OCC(=O)NCC(O)(CCc1ccccc1)C(=O)N1CCC[C@H]1C(=O)N[C@H]1c2ccccc2C[C@H]1O (stereo in doubt; (B)-19) [listing 2 of 2 here] | 10300 nM | 13000 nM | 26.9 µM | –
> 10 µM | 5000 | 2200 nM | 7.4 µM | – | Cc1cccc(C)c1OCC(=O)NC[C@](O)(CCc1ccccc1)C(=O)N1CSC(C)(C)[C@H]1C(=O)N[C@H]1c2ccccc2C[C@H]1O | 6500 nM | > 20000 nM | 5.5 µM | –
